Screens as filed in PubChem.
Rows were chosen to be rich in hits. Some 3.4% of all compounds tested hit in one or more screens of this group.
MEKK3 PB1 HTS – raises or lowers MEK5 binding to the human MEKK3 PB1 domain. Q99759. bead-based flow cytometry, Alexa488-MEK5 binding to MEKK3; actives lie on both sides; 0 = blocked by unlabeled MEK5, 100 = vehicle. binding response (% of control), % at 10 µM. 290,000 tested, 1.4% active. AID 1529;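 active = binding response more than 3 SD above or below the average of its plate-row segment, actives on both sides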;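 note: Alexa488 bead fluorescence after subtracting the streptavidin-only scavenger bead signal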
Target sequence (Q99759 whole entry, looked up, the tested form may be a part): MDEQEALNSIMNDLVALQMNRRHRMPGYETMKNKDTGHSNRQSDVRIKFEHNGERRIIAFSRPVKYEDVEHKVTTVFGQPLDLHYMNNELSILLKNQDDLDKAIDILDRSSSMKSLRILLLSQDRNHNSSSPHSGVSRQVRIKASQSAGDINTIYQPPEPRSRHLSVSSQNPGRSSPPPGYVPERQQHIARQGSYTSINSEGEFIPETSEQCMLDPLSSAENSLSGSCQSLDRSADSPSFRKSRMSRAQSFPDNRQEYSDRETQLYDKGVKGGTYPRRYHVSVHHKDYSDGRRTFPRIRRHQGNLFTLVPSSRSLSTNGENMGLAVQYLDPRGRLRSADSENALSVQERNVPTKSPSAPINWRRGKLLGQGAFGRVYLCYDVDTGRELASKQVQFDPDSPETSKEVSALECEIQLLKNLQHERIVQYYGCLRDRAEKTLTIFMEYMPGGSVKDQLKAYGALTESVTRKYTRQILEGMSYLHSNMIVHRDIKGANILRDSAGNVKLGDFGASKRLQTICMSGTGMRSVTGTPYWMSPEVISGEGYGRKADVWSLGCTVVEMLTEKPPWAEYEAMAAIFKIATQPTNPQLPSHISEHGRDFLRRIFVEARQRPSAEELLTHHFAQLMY
IMP-1 inh – inhibitors of Pseudomonas aeruginosa IMP-1 metallo-beta-lactamase; purified IMP-1, nitrocefin hydrolysis, epi-absorbance fluorescence; inhibition, % at 5.6 µM; 290,000 tested, 0.45% active;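 active = inhibition above the mean plus 3 SD of all compounds in the same screening run, cut at about 4.5% in these data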;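 note: 0% = IMP-1 with DMSO and 100% = DMSO wells lacking enzyme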
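Test system: recombinant IMP-1 enzyme, purified / Medium: HEPES buffer pH 7.1 with ZnSO4 and Brij 35 / Doses: single dose, 5.6 µM / Times: 25 °C, 15 min preincubation, 25 min reaction / Detection: Epi-absorbance via hydrolysed-nitrocefin quenching of white-plate fluorescence, 480/530 nm, EDTA stop / Evaluation: percent inhibition from optical density relative to buffer-blank wells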
MEKK2wt PB1 HTS – raises or lowers MEK5 binding to wildtype human MEKK2 PB1 domain; Q9Y2U5; bead flow cytometry, Alexa488-MEK5 binding to MEKK2 WT; actives lie on both sides; binding response (% of control), % at 10 µM; 290,000 tested, 1.1% active; AID 1531; in the data active = binding response below about 67% or above about 130%
MEKK2 mut-MEK5 – signal of MEK5 binding to mutant human MEKK2 PB1 domain | 290,000 tested, 0.35% active | percent response, % at 10 µM | bead flow cytometry, Alexa488-MEK5 binding to MEKK2 mutant; in the data active = percent response above about 24%, passing the limit was not always enough
VIM-2 inhibitor – blocks Pseudomonas aeruginosa VIM-2 metallo-beta-lactamase | purified VIM-2, nitrocefin hydrolysis, epi-absorbance fluorescence | inhibition, % at 5.6 µM | 290,000 tested, 0.89% active | AID 1527;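 active = inhibition above the mean of all tested compounds plus 3 SD, cutoff set per screening run, cut at about 7.5% in these data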;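 note: red hydrolysis product quenches plate fluorescence so inhibitors raise well fluorescence; 0% = enzyme with DMSO and 100% = DMSO without enzyme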
MEKK2wt confirm – raises or lowers MEK5 binding to wildtype human MEKK2, retest | shares compounds with MEKK3 PB1 HTS | bead flow cytometry, Alexa488-MEK5 binding to MEKK2 WT; actives lie on both sides | binding response (% of control), % at 10 µM | 5,900 tested, 2.4% active | AID 1892; in the data active = binding response below about 16% or above about 210%; inactive = in between
MEKK2mut confirm – signal of MEK5 binding to mutant human MEKK2, retest; bead flow cytometry, Alexa488-MEK5 binding to MEKK2 mutant; percent response, % at 10 µM; shares compounds with MEKK3 PB1 HTS; AID 1893; 5,900 tested, 2% active; in the data active = percent response mostly above about 71%, no sharp cut-off; inactive = mostly below about 38%;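 note: higher means compound restores mutant binding toward wildtype level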
MEKK3 confirm – confirmation of inhibitors of MEK5 binding to human MEKK3; shares compounds with MEKK3 PB1 HTS; bead flow cytometry, Alexa488-MEK5 binding to MEKK3; stronger effect = lower value; binding response (% of control), % at 10 µM; 5,900 tested, 1.8% active;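 active = binding response below 72% of control, or above a set upper limit, though filed actives all read lower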;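 note: 100% = DMSO only wells and 0% = binding blocked by excess unlabeled MEK5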
* = called active by the depositor; · = no result given; [ ] = remark or other dose.

SMILES	MEKK3 PB1 HTS	IMP-1 inh	MEKK2wt PB1 HTS	MEKK2 mut-MEK5	VIM-2 inhibitor	MEKK2wt confirm	MEKK2mut confirm	MEKK3 confirm
CC(=O)Nc1ccc(C(=O)Nc2ccc(S(=O)(=O)Nc3nccc(C)n3)cc2)cc1	104	-2	102	4	-4	·	·	·
O=C(OCC(=O)N1CCN(Cc2ccccc2)CC1)c1ccc(Cl)cc1	4.0*[inhibitor]	-3	6.0*[inhibitor]	-42	-5	99	-3	98
Cc1onc(-c2c(F)cccc2Cl)c1C(=O)NCc1ccc2c(c1)OCO2	104	-2	107	7	-1	·	·	·
Cc1cc(C)nc(SCC(=O)c2c(N)n(C)c(=O)n(C)c2=O)n1	·	-2	·	·	0	·	·	·
CC(C)(C)c1ccc(NC(=O)Nc2ccc(F)cc2)cc1	130*	0	128	2	0	109	7	106
COc1ccc(CNCCc2ccccc2)cc1OCC(N)=O	98	-2	106	7	-1	·	·	·
CCN(CC)c1ccc2cc(C(=O)Nc3ccccn3)c(=O)oc2c1	93	-3	58*[inhibitor]	-4	-1	66	-17	92
CSC1=NCCN1C(=O)C12CC3CC(CC(C3)C1)C2	101	-3	96	-3	1	·	·	·
O=C(CSc1nc2c(c(=O)n1-c1ccc(F)cc1)SCC2)NCc1ccco1	124*	-2	120	4	-1	103	-1	100
CCC1=Nc2cc(C(=O)NCCCOC(C)C)ccc2Sc2ccccc21	128*	-2	127	5	-2	95	-1	99
C#CCOCCOCCOCCNc1nc(N2CCN(C(=O)[C@H]([C@@H](C)CC)n3cc([C@@H](N)CC(C)C)nn3)CC2)nc(N2CCN(C(=O)[C@H](Cc3cc4ccccc4[nH]3)n3cc([C@@H](N)Cc4ccc(O)cc4)nn3)CC2)n1	115	-4	270*	128*	-4	226*	68	108
COc1ccc(-n2c(CCc3ccccc3)n[nH]c2=S)cc1	101	-3	103	0	-1	·	·	·
OC(CNCCc1ccc(Cl)cc1)COc1ccc2ccccc2c1 (configuration not stated)	·	-2	·	·	-2	·	·	·
COc1cc2c(cc1Cl)/C(=C\CCN(C)C)c1ccccc1S2	102	-4	130	3	1	·	·	·
CCN(Cc1ccccc1)S(=O)(=O)c1c[nH]c(C(=O)OC)c1	100	-2	102	-1	-1	·	·	·
Oc1ccccc1Nc1nc(NCc2ccccc2)c2ccccc2n1	114	0	216*	67*	-1	192	54	111
Nc1ccc(OCCCc2c(N)nc(N)nc2N)cc1	82*[inhibitor]	-1	110	8	-1	120	13	95
CC(C(=O)O)c1ccc(-c2ccccc2)c(F)c1 (configuration not stated)	94	-2	84	-29	-1	·	·	·
CC(=O)c1ccc(N=C2C(=O)Nc3ccccc32)cc1	56*[inhibitor]	-2	20*[inhibitor]	-8	-2	96	-11	95
COc1cc(CNC2CCCC2)cc(OC)c1OC	101	0	97	1	1	·	·	·
Cc1c(CN2CCC(C(=O)Nc3cccc(-c4cccc(Cl)c4)c3)CC2)cnn1C	97	-1	136*	12	-5	·	·	·
O=C(Nc1ccccc1F)C(=O)c1cn(CC(=O)N2CCCCC2)c2ccccc12	44*[inhibitor]	-1	48	-16	2	99	1	102
